Experimental data taken from ChEMBL document CHEMBL1130202, “Biologically active heteroarotinoids exhibiting anticancer activity and decreased toxicity” (J Med Chem, 1997).

Test system: Mus musculus
Test: Effect of compound on Spleen to body weight ratios in mice at 0.1 mg/kg/day dose on day 65; dead by day 65
Type: functional, organism-based
Procedure, shortened: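 Male B6D2F1 mice dosed daily by gavage with compound in corn oil; vehicle 1 (corn oil) controls run to termination on day 65. Low, mid 1, mid 2 and high dose groups, with dosage increases partway through the study. Organ-to-body weight ratios (×1000) taken at necropsy on day 65, reported as mean ± SD for 4 to 8 animals and as % difference from vehicle.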

## C/C(=C\c1ccc(C(=O)O)cc1)c1ccc2c(c1)C(C)(C)CCC2(C)C
  Activity: Toxic
